Calls of active or inactive are those of the source. The calls are words filed in the database; no cut-off is given here.
Tested on: SK-MEL-28
Assay: Antiproliferative activity against human SK-MEL-28 cells assessed as cell growth at 10 uM incubated for 48 hrs by MTT assay relative to control
Assay type: functional
Settings: read-out: Activity
Procedure, shortened: (§1)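 Cells in DMEM with 10 % FBS, 2 mM glutamine and pen-strep, 37 °C, 5 % CO₂, plated to reach 80–90 % confluence at endpoint. At 16 h, compounds were added from a 10 mM DMSO stock to 10 μM final. After 48 h, MTT (2 mg/mL in PBS) was added for 4 h, formazan dissolved in DMSO, and OD read at 570 nm. Results are % of solvent control; three runs, six replicates each, mean ± SD.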

Compound	growth at 10 µM [%]
CCCC(O)Cn1nc(Nc2ccc(C)cc2)c(C(=O)OCC)c1N (centres undefined)	137
CCOC(=O)c1c(Nc2cccc(C(F)(F)F)c2)nn(CC(O)c2ccccc2)c1N (centres undefined)	124
CCCC(O)Cn1nc(Nc2cccc(C(F)(F)F)c2)c(C(=O)OCC)c1N (centres undefined)	113
CCOC(=O)c1c(Nc2ccccc2Cl)nn(CC(O)c2ccccc2)c1N (centres undefined)	136

Tested on: SK-OV-3
Assay: Antiproliferative activity against human SK-OV-3 cells assessed as cell growth at 10 uM incubated for 48 hrs by MTT assay relative to control
Assay type: functional
Settings: read-out: Activity
Procedure, shortened: as §1

Compound	growth at 10 µM [%]
CCCC(O)Cn1nc(Nc2ccc(C)cc2)c(C(=O)OCC)c1N (centres undefined)	119
CCOC(=O)c1c(Nc2cccc(C(F)(F)F)c2)nn(CC(O)c2ccccc2)c1N (centres undefined)	108
CCCC(O)Cn1nc(Nc2cccc(C(F)(F)F)c2)c(C(=O)OCC)c1N (centres undefined)	102
CCOC(=O)c1c(Nc2ccccc2Cl)nn(CC(O)c2ccccc2)c1N (centres undefined)	100

Tested on: MCF7
Assay: Antiproliferative activity against human MCF7 cells assessed as cell growth at 10 uM incubated for 48 hrs by MTT assay relative to control
Assay type: functional
Settings: read-out: Activity
Procedure, shortened: as §1

Compound	growth at 10 µM [%]
CCCC(O)Cn1nc(Nc2ccc(C)cc2)c(C(=O)OCC)c1N (centres undefined)	111
CCOC(=O)c1c(Nc2cccc(C(F)(F)F)c2)nn(CC(O)c2ccccc2)c1N (centres undefined)	99
CCCC(O)Cn1nc(Nc2cccc(C(F)(F)F)c2)c(C(=O)OCC)c1N (centres undefined)	80
CCOC(=O)c1c(Nc2ccccc2Cl)nn(CC(O)c2ccccc2)c1N (centres undefined)	112

Tested on: A549
Assay: Antiproliferative activity against human A549 cells assessed as cell growth at 10 uM incubated for 48 hrs by MTT assay relative to control
Assay type: functional
Settings: read-out: Activity
Procedure, shortened: as §1

Compound	growth at 10 µM [%]
CCCC(O)Cn1nc(Nc2ccc(C)cc2)c(C(=O)OCC)c1N (centres undefined)	92
CCOC(=O)c1c(Nc2cccc(C(F)(F)F)c2)nn(CC(O)c2ccccc2)c1N (centres undefined)	88
CCCC(O)Cn1nc(Nc2cccc(C(F)(F)F)c2)c(C(=O)OCC)c1N (centres undefined)	66
CCOC(=O)c1c(Nc2ccccc2Cl)nn(CC(O)c2ccccc2)c1N (centres undefined)	72

Tested on: SK-BR-3
Assay: Antiproliferative activity against human SK-BR-3 cells assessed as cell growth at 10 uM incubated for 48 hrs by MTT assay relative to control
Assay type: functional
Settings: read-out: Activity
Procedure, shortened: as §1

Compound	growth at 10 µM [%]
CCCC(O)Cn1nc(Nc2ccc(C)cc2)c(C(=O)OCC)c1N (centres undefined)	123
CCOC(=O)c1c(Nc2cccc(C(F)(F)F)c2)nn(CC(O)c2ccccc2)c1N (centres undefined)	122
CCCC(O)Cn1nc(Nc2cccc(C(F)(F)F)c2)c(C(=O)OCC)c1N (centres undefined)	118
CCOC(=O)c1c(Nc2ccccc2Cl)nn(CC(O)c2ccccc2)c1N (centres undefined)	117

Tested on: HeLa
Assay: Antiproliferative activity against human HeLa cells assessed as cell growth at 10 uM incubated for 48 hrs by MTT assay relative to control
Assay type: functional
Settings: read-out: Activity
Procedure, shortened: as §1

Compound	growth at 10 µM [%]
CCCC(O)Cn1nc(Nc2ccc(C)cc2)c(C(=O)OCC)c1N (centres undefined)	109
CCOC(=O)c1c(Nc2cccc(C(F)(F)F)c2)nn(CC(O)c2ccccc2)c1N (centres undefined)	107
CCCC(O)Cn1nc(Nc2cccc(C(F)(F)F)c2)c(C(=O)OCC)c1N (centres undefined)	77
CCOC(=O)c1c(Nc2ccccc2Cl)nn(CC(O)c2ccccc2)c1N (centres undefined)	98

Tested on: HepG2
Assay: Antiproliferative activity against human HepG2 cells assessed as cell growth at 10 uM incubated for 48 hrs by MTT assay relative to control
Assay type: functional
Settings: read-out: Activity
Procedure, shortened: as §1

Compound	growth at 10 µM [%]
CCCC(O)Cn1nc(Nc2ccc(C)cc2)c(C(=O)OCC)c1N (centres undefined)	119
CCOC(=O)c1c(Nc2cccc(C(F)(F)F)c2)nn(CC(O)c2ccccc2)c1N (centres undefined)	131
CCCC(O)Cn1nc(Nc2cccc(C(F)(F)F)c2)c(C(=O)OCC)c1N (centres undefined)	69
CCOC(=O)c1c(Nc2ccccc2Cl)nn(CC(O)c2ccccc2)c1N (centres undefined)	111

Tested on: MDA-MB-231
Assay: Antiproliferative activity against human MDA-MB-231 cells assessed as cell growth at 10 uM incubated for 48 hrs by MTT assay relative to control
Assay type: functional
Settings: read-out: Activity
Procedure, shortened: as §1

Compound	growth at 10 µM [%]
CCCC(O)Cn1nc(Nc2ccc(C)cc2)c(C(=O)OCC)c1N (centres undefined)	158
CCOC(=O)c1c(Nc2cccc(C(F)(F)F)c2)nn(CC(O)c2ccccc2)c1N (centres undefined)	162
CCCC(O)Cn1nc(Nc2cccc(C(F)(F)F)c2)c(C(=O)OCC)c1N (centres undefined)	109
CCOC(=O)c1c(Nc2ccccc2Cl)nn(CC(O)c2ccccc2)c1N (centres undefined)	115

Tested on: not listed separately
Assay: Antiproliferative activity against human GM06114 cells assessed as cell growth at 10 uM incubated for 48 hrs by MTT assay relative to control
Assay type: toxicity, cell-based
Settings: read-out: Activity
Procedure, shortened: as §1

Compound	viability at 48 h, 10 µM [%]
CCCC(O)Cn1nc(Nc2ccc(C)cc2)c(C(=O)OCC)c1N (centres undefined)	72
CCOC(=O)c1c(Nc2cccc(C(F)(F)F)c2)nn(CC(O)c2ccccc2)c1N (centres undefined)	80
CCCC(O)Cn1nc(Nc2cccc(C(F)(F)F)c2)c(C(=O)OCC)c1N (centres undefined)	71
CCOC(=O)c1c(Nc2ccccc2Cl)nn(CC(O)c2ccccc2)c1N (centres undefined)	63

Tested on: not listed separately
Assay: Antiproliferative activity against human HUVEC cells assessed as cell growth at 10 uM incubated for 48 hrs by MTT assay relative to control
Assay type: toxicity, cell-based
Settings: read-out: Activity
Procedure, shortened: as §1

Compound	viability at 48 h, 10 µM [%]
CCCC(O)Cn1nc(Nc2ccc(C)cc2)c(C(=O)OCC)c1N (centres undefined)	96
CCOC(=O)c1c(Nc2cccc(C(F)(F)F)c2)nn(CC(O)c2ccccc2)c1N (centres undefined)	92
CCCC(O)Cn1nc(Nc2cccc(C(F)(F)F)c2)c(C(=O)OCC)c1N (centres undefined)	100
CCOC(=O)c1c(Nc2ccccc2Cl)nn(CC(O)c2ccccc2)c1N (centres undefined)	93

Tested on: HUVEC
Assay: Anti-angiogenetic activity in human HUVEC cells assessed as reduction in tube length at 10 uM incubated for 12 hrs by microscopy
Assay type: functional, cell-based
Settings: not given
Procedure, shortened: (§2)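 HUVEC seeded at 2 × 10⁴ cells/well onto gelled Matrigel (mixed 1:1 with EGM-2, set 30 min at 37 °C). Cells were exposed to test agents at 10 μM for 12 h with no stimulus; untreated wells served as control. Tube long axis and branching points were counted in 10 random fields per well at 10× (Angiogenesis Analyzer), giving mean tube length per well. Mean of at least three independent experiments.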

Compound	Activity
CCCC(O)Cn1nc(Nc2ccc(C)cc2)c(C(=O)OCC)c1N (centres undefined)	Active

Tested on: HUVEC
Assay: Anti-angiogenetic activity in human HUVEC cells assessed as reduction in tube branching at 10 uM incubated for 12 hrs by microscopy
Assay type: functional, cell-based
Settings: not given
Procedure, shortened: as §2

Compound	Activity
CCCC(O)Cn1nc(Nc2ccc(C)cc2)c(C(=O)OCC)c1N (centres undefined)	Active

Tested on: HUVEC
Assay: Anti-angiogenetic activity in human HUVEC cells assessed as number of tube branching points at 10 uM incubated for 12 hrs by microscopy
Assay type: functional
Settings: not given
Procedure, shortened: as §2

Compound	Activity
CCCC(O)Cn1nc(Nc2ccc(C)cc2)c(C(=O)OCC)c1N (centres undefined)	<15

Tested on: HUVEC
Assay: Anti-angiogenetic activity in human HUVEC cells assessed as relative tube length at 10 uM incubated for 12 hrs by microscopy
Assay type: functional
Settings: not given
Procedure, shortened: as §2

Compound	Activity
CCCC(O)Cn1nc(Nc2ccc(C)cc2)c(C(=O)OCC)c1N (centres undefined)	<20
